According to ChEMBL document CHEMBL4177655, “Synthesis and biological evaluation of Santacruzamate-A based analogues” (Bioorg Med Chem, 2017):
The source made the active and inactive calls. No cut-off for these calls is given here.

Columns and labels:
HCT-116 [1] = assay: Antiproliferative activity against human HCT116 cells after 24 hrs by MTT assay; format: functional, cell-based; details: HCT-116, 24 h
[2] = target: T1, Histone deacetylase (Homo sapiens) (UniProt Q13547+O15379+Q9UBN7+Q92769+Q9UQL6+Q8WUI4+Q9BY41+Q96DB2+P56524+Q9UKV0+Q969S8); assay: Inhibition of HDAC in human HCT116 cells assessed as reduction in acetyl-histone-H4 levels at 10 uM after 24 hrs by Western blot analysis relative to control; format: cell-based
In short: (§1)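 HCT116 cells were treated 24 h at 10 µM, with DMSO vehicle as control. Total lysates (protein by Bradford against a BSA standard, ~30 µg loaded) were run on 15% SDS-PAGE under reducing conditions and transferred to nitrocellulose. Membranes were blocked in 5% milk, then probed with anti-acetyl-histone H3 or H4, with GAPDH as loading control. Detection by HRP secondary and ECL. Three experiments.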

[3] = target: Histone deacetylase 1 (Homo sapiens) (UniProt Q13547); assay: Inhibition of full-length recombinant HDAC1 (unknown origin) expressed in baculovirus infected Sf9 insect cells preincubated for 16 hrs measured every 5 mins by fluorescence assay
[4] = target: T1, Histone deacetylase (Homo sapiens); assay: Inhibition of HDAC in human HCT116 cells assessed as reduction in acetyl-histone-H3 levels at 10 uM after 24 hrs by Western blot analysis relative to control; format: cell-based; in short: as §1
[5] = target: T2, Histone deacetylase 3/Nuclear receptor corepressor 2 (HDAC3/NCoR2) (Homo sapiens) (UniProt O15379+Q9Y618); assay: Inhibition of human full length C-terminal His-tagged HDAC3/N-terminal GST-tagged human NCOR2 (395 to 489 residues) co-expressed in baculovirus infected Sf9 insect cells measured every 5 mins by fluorescence assay
[6] = target: T2, Histone deacetylase 3/Nuclear receptor corepressor 2 (HDAC3/NCoR2) (Homo sapiens); assay: Inhibition of human full length C-terminal His-tagged HDAC3/N-terminal GST-tagged human NCOR2 (395 to 489 residues) co-expressed in baculovirus infected Sf9 insect cells preincubated for 16 hrs measured every 5 mins by fluorescence assay
[7] = target: T3, Histone deacetylase 8 (Homo sapiens) (UniProt Q9BY41); assay: Inhibition of human full-length recombinant C-termianl His-tagged HDAC8 expressed in baculovirus infected Sf9 insect cells measured every 5 mins by fluorescence assay
T3 sequence (whole entry): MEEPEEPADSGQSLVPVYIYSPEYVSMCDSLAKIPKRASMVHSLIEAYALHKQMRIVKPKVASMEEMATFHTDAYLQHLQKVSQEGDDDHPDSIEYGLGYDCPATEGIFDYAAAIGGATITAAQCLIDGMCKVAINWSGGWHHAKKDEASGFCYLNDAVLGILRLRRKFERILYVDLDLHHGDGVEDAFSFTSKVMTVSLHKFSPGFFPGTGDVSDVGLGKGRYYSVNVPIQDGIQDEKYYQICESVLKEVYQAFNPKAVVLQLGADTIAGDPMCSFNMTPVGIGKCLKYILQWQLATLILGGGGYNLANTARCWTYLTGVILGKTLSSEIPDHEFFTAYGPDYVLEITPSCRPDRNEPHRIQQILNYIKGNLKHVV

[8] = target: T4, Protein deacetylase HDAC6 (Homo sapiens) (UniProt Q9UBN7); assay: Inhibition of full-length recombinant HDAC6 (unknown origin) expressed in baculovirus infected Sf9 insect cells measured every 5 mins by fluorescence assay
T4 sequence (whole entry): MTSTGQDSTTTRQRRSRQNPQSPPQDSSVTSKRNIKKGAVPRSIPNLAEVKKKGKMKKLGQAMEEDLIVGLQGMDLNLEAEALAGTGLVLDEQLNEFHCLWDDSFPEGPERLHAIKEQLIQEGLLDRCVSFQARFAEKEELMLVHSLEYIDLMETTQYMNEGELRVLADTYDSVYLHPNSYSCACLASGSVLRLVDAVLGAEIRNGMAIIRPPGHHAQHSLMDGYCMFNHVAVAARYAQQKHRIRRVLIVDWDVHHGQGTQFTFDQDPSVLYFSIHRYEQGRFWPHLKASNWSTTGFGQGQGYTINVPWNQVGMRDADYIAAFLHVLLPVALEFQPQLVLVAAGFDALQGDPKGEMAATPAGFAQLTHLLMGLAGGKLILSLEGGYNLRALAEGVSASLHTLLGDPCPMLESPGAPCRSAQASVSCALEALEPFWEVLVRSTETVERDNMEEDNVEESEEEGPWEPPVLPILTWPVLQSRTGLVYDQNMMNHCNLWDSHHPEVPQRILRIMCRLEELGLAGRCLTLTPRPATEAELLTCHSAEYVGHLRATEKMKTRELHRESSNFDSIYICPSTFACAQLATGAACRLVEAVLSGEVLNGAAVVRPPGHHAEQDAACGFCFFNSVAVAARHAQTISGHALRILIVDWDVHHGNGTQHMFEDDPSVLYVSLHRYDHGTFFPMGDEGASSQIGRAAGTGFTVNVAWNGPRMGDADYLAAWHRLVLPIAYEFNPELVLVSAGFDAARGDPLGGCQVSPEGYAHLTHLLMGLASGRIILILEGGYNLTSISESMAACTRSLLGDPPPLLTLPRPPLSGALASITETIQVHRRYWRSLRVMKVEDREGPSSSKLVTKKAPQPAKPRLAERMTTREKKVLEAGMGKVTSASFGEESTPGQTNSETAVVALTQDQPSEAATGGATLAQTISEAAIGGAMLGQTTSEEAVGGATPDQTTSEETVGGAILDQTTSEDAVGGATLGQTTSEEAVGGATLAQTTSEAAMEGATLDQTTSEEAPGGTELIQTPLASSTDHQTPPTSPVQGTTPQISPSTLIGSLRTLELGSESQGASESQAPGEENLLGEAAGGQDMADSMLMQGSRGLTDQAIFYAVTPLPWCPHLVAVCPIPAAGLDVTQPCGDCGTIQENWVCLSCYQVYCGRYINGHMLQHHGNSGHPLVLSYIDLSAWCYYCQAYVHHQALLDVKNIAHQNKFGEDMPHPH

[9] = target: Histone deacetylase 1 (Homo sapiens) (UniProt Q13547); assay: Inhibition of full-length recombinant HDAC1 (unknown origin) expressed in baculovirus infected Sf9 insect cells measured every 5 mins by fluorescence assay
[10] = target: Histone deacetylase 2 (Homo sapiens) (UniProt Q92769); assay: Inhibition of full-length human recombinant HDAC2 expressed in baculovirus infected Sf9 insect cells preincubated for 16 hrs measured every 5 mins by fluorescence assay
HCT-116 [11] = assay: Antiproliferative activity against human HCT116 cells after 72 hrs by MTT assay; format: functional, cell-based; details: HCT-116, 72 h
HCT-116 [12] = assay: Antiproliferative activity against human HCT116 cells after 48 hrs by MTT assay; format: functional, cell-based; details: HCT-116, 48 h

Sequence of Histone deacetylase 1 (Homo sapiens) (Q13547 whole entry): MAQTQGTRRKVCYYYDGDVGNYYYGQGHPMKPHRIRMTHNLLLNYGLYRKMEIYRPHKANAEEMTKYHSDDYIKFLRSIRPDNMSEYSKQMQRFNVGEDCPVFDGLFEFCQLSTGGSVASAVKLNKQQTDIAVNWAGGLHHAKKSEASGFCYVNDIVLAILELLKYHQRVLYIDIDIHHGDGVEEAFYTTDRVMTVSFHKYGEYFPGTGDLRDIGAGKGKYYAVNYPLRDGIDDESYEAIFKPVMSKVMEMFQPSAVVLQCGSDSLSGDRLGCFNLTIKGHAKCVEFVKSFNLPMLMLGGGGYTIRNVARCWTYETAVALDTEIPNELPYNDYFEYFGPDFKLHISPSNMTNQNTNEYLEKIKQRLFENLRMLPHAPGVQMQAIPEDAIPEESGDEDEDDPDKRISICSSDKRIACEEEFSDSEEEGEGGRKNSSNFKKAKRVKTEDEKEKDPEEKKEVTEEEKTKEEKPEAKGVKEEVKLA
Sequence of Histone deacetylase 2 (Homo sapiens) (Q92769 whole entry): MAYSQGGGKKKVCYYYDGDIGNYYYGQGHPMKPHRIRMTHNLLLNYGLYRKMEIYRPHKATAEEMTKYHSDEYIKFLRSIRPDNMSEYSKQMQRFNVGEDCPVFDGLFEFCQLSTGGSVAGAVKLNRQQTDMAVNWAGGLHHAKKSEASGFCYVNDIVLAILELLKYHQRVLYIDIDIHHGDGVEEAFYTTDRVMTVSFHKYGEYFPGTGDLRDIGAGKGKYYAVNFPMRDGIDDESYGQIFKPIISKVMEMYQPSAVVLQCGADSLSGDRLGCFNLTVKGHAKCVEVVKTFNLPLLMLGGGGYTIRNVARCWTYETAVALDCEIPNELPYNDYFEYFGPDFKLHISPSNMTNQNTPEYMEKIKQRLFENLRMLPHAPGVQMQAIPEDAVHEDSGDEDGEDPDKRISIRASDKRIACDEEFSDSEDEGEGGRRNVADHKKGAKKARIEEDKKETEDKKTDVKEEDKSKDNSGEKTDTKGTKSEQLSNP

O=C(CCCNC(=O)C(=O)O)NCCc1cccc(F)c1
IC50 (HCT-116 [1]): > 50 µM

CCOC(=O)NCCCC(=O)NCCc1cccc(O)c1
inhibition [2]: inactive | inhibition [3]: inactive | inhibition [4]: inactive | inhibition [5]: inactive | inhibition [6]: inactive | inhibition [7]: inactive | IC50 (HCT-116 [1]): > 50 µM | inhibition [8]: inactive | inhibition [9]: inactive | inhibition [10]: inactive | IC50 (HCT-116 [11]): 1 to 5 µM | IC50 (HCT-116 [12]): 0.476 µM

O=C(CCCNC(=O)C(=O)O)NCCCc1ccccc1
IC50 (HCT-116 [1]): > 50 µM

O=C(CCCNC(=O)C(=O)O)NCCc1cccc(O)c1
IC50 (HCT-116 [1]): > 50 µM | IC50 (HCT-116 [12]): > 50 µM

CCOC(=O)NCCCC(=O)NCCCc1ccccc1
IC50 (HCT-116 [1]): > 50 µM | IC50 (HCT-116 [11]): > 50 µM | IC50 (HCT-116 [12]): > 50 µM

O=C(CCCNC(=O)C(=O)O)NCCc1c[nH]c2ccccc12
IC50 (HCT-116 [1]): < 50 µM

CCOC(=O)NCCCC(=O)NCc1ccccc1
IC50 (HCT-116 [1]): > 50 µM | IC50 (HCT-116 [11]): 0.615 µM

CCOC(=O)NCCCC(=O)NCCc1ccccc1
inhibition [3]: inactive | inhibition [5]: inactive | inhibition [6]: inactive | inhibition [7]: inactive | IC50 (HCT-116 [1]): > 50 µM | inhibition [8]: inactive | inhibition [9]: inactive | inhibition [10]: inactive | IC50 (HCT-116 [11]): > 50 µM | IC50 (HCT-116 [12]): > 50 µM

O=C(CCCNC(=O)C(=O)O)NCCc1ccccc1
IC50 (HCT-116 [1]): > 50 µM | IC50 (HCT-116 [12]): > 50 µM

O=C(CCCNC(=O)C(=O)O)Nc1ccccc1
inhibition [2]: inactive | inhibition [4]: inactive | IC50 (HCT-116 [1]): 0.814 µM | IC50 (HCT-116 [12]): > 50 µM

CCOC(=O)NCCCC(=O)NCCc1cccc(F)c1
IC50 (HCT-116 [1]): > 50 µM | IC50 (HCT-116 [11]): 5 to 10 µM | IC50 (HCT-116 [12]): 0.825 µM
